Data: ChEMBL document CHEMBL3407339, “A novel series of thiazolyl-pyrazoline derivatives: synthesis and evaluation of antifungal activity, cytotoxicity and genotoxicity” (Eur J Med Chem, 2015)
Converted amounts (≈) assume the structure as drawn.

Assays:
Nakaseomyces glabratus = experiment: Antifungal activity against Candida glabrata clinical isolate after 48 hrs by broth microdilution assay; assay type: functional
Summary of the method: (§1)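 Broth microdilution of DMSO stocks serially diluted in sterile water (4 to 0.0039 mg/mL). Yeasts grown on SDA at 37 °C for 24 h, suspended in double-strength PDB at 10⁵ spores/mL. Incubated at 37 °C for 48 h, then sprayed with 0.5% aqueous TTC. MIC = lowest concentration inhibiting visible growth. Ketoconazole reference.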

Candida albicans = experiment: Antifungal activity against Candida albicans ATCC 90028 after 48 hrs by broth microdilution assay; assay type: functional; details: ATCC 90028, 48 h; summary of the method: as §1
Candida tropicalis = experiment: Antifungal activity against Candida tropicalis NRLL Y 12968 after 48 hrs by broth microdilution assay; assay type: functional; details: NRLL Y 12968, 48 h; summary of the method: as §1
Pichia kudriavzevii = experiment: Antifungal activity against Candida krusei NRLL Y 7179 after 48 hrs by broth microdilution assay; assay type: functional; details: NRLL Y 7179, 48 h; summary of the method: as §1
[Candida] zeylanoides = Antifungal activity against Candida zeylanoides NRLL Y 1774 after 48 hrs by broth microdilution assay; assay type: functional; details: Dujonia zeylanoides, NRLL Y 1774, 48 h; summary of the method: as §1
Candida parapsilosis = experiment: Antifungal activity against Candida parapsilosis NRLL Y 12696 after 48 hrs by broth microdilution assay; assay type: functional; details: Lodderomyces parapsilosis, NRLL Y 12696, 48 h; summary of the method: as §1
Aspergillus flavus = experiment: Antifungal activity against Aspergillus flavus NRRL 980 after 72 hrs by broth microdilution assay; assay type: functional; details: NRRL 980, 72 h
Summary of the method: (§2)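 Compounds dissolved in DMSO, diluted in sterile distilled water from 4 to 0.0039 mg/mL. Molds grown on PDA at 25 °C for 5 days, suspended in double-strength PDB at 10⁵ spores/mL. Incubated at 25 °C for 72 h; mycelial growth read under stereo microscope. MIC = lowest concentration inhibiting visible growth. Ketoconazole reference.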

Aspergillus niger = experiment: Antifungal activity against Aspergillus niger ATCC 1094 after 72 hrs by broth microdilution assay; assay type: functional; details: ATCC 1094, 72 h; summary of the method: as §2
Aspergillus parasiticus = experiment: Antifungal activity against Aspergillus parasiticus NRRL 465 after 72 hrs by broth microdilution assay; assay type: functional; details: NRRL 465, 72 h; summary of the method: as §2
Fusarium solani = experiment: Antifungal activity against Fusarium solani NRRL 13414 after 72 hrs by broth microdilution assay; assay type: functional; details: NRRL 13414, 72 h; summary of the method: as §2
Salmonella typhimurium [1] = experiment: Mutagenicity in Salmonella typhimurium TA98 at 0.156 mg/ml after 48 hrs by AMES MPF assay in presence of Sprague-Dawley rat liver microsomal S9 fraction relative to baseline; assay type: toxicity, organism-based; details: salmonella enterica subsp. enterica serovar typhimurium
Summary of the method: (§3)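 Ames MPF fluctuation test with TA98/TA100. Overnight cultures (37 °C, 14–16 h) mixed with exposure medium; ±Aroclor-1254-induced rat liver S9 (final 4.5% v/v). Compounds in DMSO, 0.156–5 mg/mL. 90 min exposure at 37 °C, then indicator medium; 48 wells per concentration, 48 h at 37 °C, in triplicate. Yellow wells counted; fold induction over baseline (mean + 1 SD of zero-dose control).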

Salmonella typhimurium [2] = experiment: Mutagenicity in Salmonella typhimurium TA98 at 0.3125 mg/ml after 48 hrs by AMES MPF assay in presence of Sprague-Dawley rat liver microsomal S9 fraction relative to baseline; assay type: toxicity, organism-based; details: salmonella enterica subsp. enterica serovar typhimurium; summary of the method: as §3
Salmonella typhimurium [3] = experiment: Mutagenicity in Salmonella typhimurium TA98 at 0.625 mg/ml after 48 hrs by AMES MPF assay in presence of Sprague-Dawley rat liver microsomal S9 fraction relative to baseline; assay type: toxicity, organism-based; details: salmonella enterica subsp. enterica serovar typhimurium; summary of the method: as §3
Salmonella typhimurium [4] = experiment: Mutagenicity in Salmonella typhimurium TA98 at 1.25 mg/ml after 48 hrs by AMES MPF assay in presence of Sprague-Dawley rat liver microsomal S9 fraction relative to baseline; assay type: toxicity, organism-based; details: salmonella enterica subsp. enterica serovar typhimurium; summary of the method: as §3
Salmonella typhimurium [5] = experiment: Mutagenicity in Salmonella typhimurium TA98 at 2.5 mg/ml after 48 hrs by AMES MPF assay in presence of Sprague-Dawley rat liver microsomal S9 fraction relative to baseline; assay type: toxicity, organism-based; details: salmonella enterica subsp. enterica serovar typhimurium; summary of the method: as §3
Salmonella typhimurium [6] = experiment: Mutagenicity in Salmonella typhimurium TA98 at 5 mg/ml after 48 hrs by AMES MPF assay in presence of Sprague-Dawley rat liver microsomal S9 fraction relative to baseline; assay type: toxicity, organism-based; details: salmonella enterica subsp. enterica serovar typhimurium; summary of the method: as §3
Salmonella typhimurium [7] = experiment: Mutagenicity in Salmonella typhimurium TA98 at 0.156 mg/ml after 48 hrs by AMES MPF assay in absence of Sprague-Dawley rat liver microsomal S9 fraction relative to baseline; assay type: toxicity, organism-based; details: salmonella enterica subsp. enterica serovar typhimurium; summary of the method: as §3
Salmonella typhimurium [8] = experiment: Mutagenicity in Salmonella typhimurium TA98 at 0.3125 mg/ml after 48 hrs by AMES MPF assay in absence of Sprague-Dawley rat liver microsomal S9 fraction relative to baseline; assay type: toxicity, organism-based; details: salmonella enterica subsp. enterica serovar typhimurium; summary of the method: as §3
Salmonella typhimurium [9] = experiment: Mutagenicity in Salmonella typhimurium TA98 at 0.625 mg/ml after 48 hrs by AMES MPF assay in absence of Sprague-Dawley rat liver microsomal S9 fraction relative to baseline; assay type: toxicity, organism-based; details: salmonella enterica subsp. enterica serovar typhimurium; summary of the method: as §3
Salmonella typhimurium [10] = experiment: Mutagenicity in Salmonella typhimurium TA98 at 1.25 mg/ml after 48 hrs by AMES MPF assay in absence of Sprague-Dawley rat liver microsomal S9 fraction relative to baseline; assay type: toxicity, organism-based; details: salmonella enterica subsp. enterica serovar typhimurium; summary of the method: as §3
Salmonella typhimurium [11] = experiment: Mutagenicity in Salmonella typhimurium TA98 at 2.5 mg/ml after 48 hrs by AMES MPF assay in absence of Sprague-Dawley rat liver microsomal S9 fraction relative to baseline; assay type: toxicity, organism-based; details: salmonella enterica subsp. enterica serovar typhimurium; summary of the method: as §3
Salmonella typhimurium [12] = experiment: Mutagenicity in Salmonella typhimurium TA98 at 5 mg/ml after 48 hrs by AMES MPF assay in absence of Sprague-Dawley rat liver microsomal S9 fraction relative to baseline; assay type: toxicity, organism-based; details: salmonella enterica subsp. enterica serovar typhimurium; summary of the method: as §3
Salmonella typhimurium [13] = experiment: Mutagenicity in Salmonella typhimurium TA100 at 0.156 mg/ml after 48 hrs by AMES MPF assay in presence of Sprague-Dawley rat liver microsomal S9 fraction relative to baseline; assay type: toxicity, organism-based; details: salmonella enterica subsp. enterica serovar typhimurium; summary of the method: as §3
Salmonella typhimurium [14] = experiment: Mutagenicity in Salmonella typhimurium TA100 at 0.3125 mg/ml after 48 hrs by AMES MPF assay in presence of Sprague-Dawley rat liver microsomal S9 fraction relative to baseline; assay type: toxicity, organism-based; details: salmonella enterica subsp. enterica serovar typhimurium; summary of the method: as §3
Salmonella typhimurium [15] = experiment: Mutagenicity in Salmonella typhimurium TA100 at 0.625 mg/ml after 48 hrs by AMES MPF assay in presence of Sprague-Dawley rat liver microsomal S9 fraction relative to baseline; assay type: toxicity, organism-based; details: salmonella enterica subsp. enterica serovar typhimurium; summary of the method: as §3
Salmonella typhimurium [16] = experiment: Mutagenicity in Salmonella typhimurium TA100 at 1.25 mg/ml after 48 hrs by AMES MPF assay in presence of Sprague-Dawley rat liver microsomal S9 fraction relative to baseline; assay type: toxicity, organism-based; details: salmonella enterica subsp. enterica serovar typhimurium; summary of the method: as §3
Salmonella typhimurium [17] = experiment: Mutagenicity in Salmonella typhimurium TA100 at 2.5 mg/ml after 48 hrs by AMES MPF assay in presence of Sprague-Dawley rat liver microsomal S9 fraction relative to baseline; assay type: toxicity, organism-based; details: salmonella enterica subsp. enterica serovar typhimurium; summary of the method: as §3
Salmonella typhimurium [18] = experiment: Mutagenicity in Salmonella typhimurium TA100 at 5 mg/ml after 48 hrs by AMES MPF assay in presence of Sprague-Dawley rat liver microsomal S9 fraction relative to baseline; assay type: toxicity, organism-based; details: salmonella enterica subsp. enterica serovar typhimurium; summary of the method: as §3
Salmonella typhimurium [19] = experiment: Mutagenicity in Salmonella typhimurium TA100 at 0.156 mg/ml after 48 hrs by AMES MPF assay in absence of Sprague-Dawley rat liver microsomal S9 fraction relative to baseline; assay type: toxicity, organism-based; details: salmonella enterica subsp. enterica serovar typhimurium; summary of the method: as §3
Salmonella typhimurium [20] = experiment: Mutagenicity in Salmonella typhimurium TA100 at 0.3125 mg/ml after 48 hrs by AMES MPF assay in absence of Sprague-Dawley rat liver microsomal S9 fraction relative to baseline; assay type: toxicity, organism-based; details: salmonella enterica subsp. enterica serovar typhimurium; summary of the method: as §3
Salmonella typhimurium [21] = experiment: Mutagenicity in Salmonella typhimurium TA100 at 0.625 mg/ml after 48 hrs by AMES MPF assay in absence of Sprague-Dawley rat liver microsomal S9 fraction relative to baseline; assay type: toxicity, organism-based; details: salmonella enterica subsp. enterica serovar typhimurium; summary of the method: as §3
Salmonella typhimurium [22] = experiment: Mutagenicity in Salmonella typhimurium TA100 at 1.25 mg/ml after 48 hrs by AMES MPF assay in absence of Sprague-Dawley rat liver microsomal S9 fraction relative to baseline; assay type: toxicity, organism-based; details: salmonella enterica subsp. enterica serovar typhimurium; summary of the method: as §3
Salmonella typhimurium [23] = experiment: Mutagenicity in Salmonella typhimurium TA100 at 2.5 mg/ml after 48 hrs by AMES MPF assay in absence of Sprague-Dawley rat liver microsomal S9 fraction relative to baseline; assay type: toxicity, organism-based; details: salmonella enterica subsp. enterica serovar typhimurium; summary of the method: as §3
Salmonella typhimurium [24] = experiment: Mutagenicity in Salmonella typhimurium TA100 at 5 mg/ml after 48 hrs by AMES MPF assay in absence of Sprague-Dawley rat liver microsomal S9 fraction relative to baseline; assay type: toxicity, organism-based; details: salmonella enterica subsp. enterica serovar typhimurium; summary of the method: as §3
A549 = experiment: Antiproliferative activity against human A549 cells after 24 hrs by XTT assay; assay type: functional, cell-based; details: A549, 24 h
Summary of the method: (§4)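 A549 cells in RPMI and NIH/3T3 cells in DMEM, each with fetal calf serum, antibiotics and 7.5% NaHCO₃, at 37 °C, 5% CO₂. Seeded at 20,000 cells/well, 24 h, then compounds added in medium at 500–3.9 doses (final DMSO <0.1%) for 24 h. XTT read after 3 h at 480 nm (ref 680 nm). IC₅₀ by non-linear regression; triplicates; cisplatin control.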

[25] = Cytotoxicity against mouse NIH/3T3 cells after 24 hrs by XTT assay; assay type: cell-based; details: NIH3T3, 24 h; summary of the method: as §4

With Fc1ccc(C2CC(c3ccc(Cl)s3)=NN2c2nc(-c3ccc(C(F)(F)F)cc3)cs2)cc1 (stereo unspecified) the MIC (Nakaseomyces glabratus) was 125 µg/mL (≈ 246 µM), the MIC (Candida albicans) was 500 µg/mL (≈ 984 µM) and the MIC (Candida tropicalis) was 500 µg/mL (≈ 984 µM). For the same molecule, the MIC (Pichia kudriavzevii) was 1000 µg/mL (≈ 1970 µM), the MIC ([Candida] zeylanoides) was 500 µg/mL (≈ 984 µM) and the MIC (Candida parapsilosis) was 500 µg/mL (≈ 984 µM). For the same molecule, the MIC (Aspergillus flavus) was 125 µg/mL (≈ 246 µM), the MIC (Aspergillus niger) was 250 µg/mL (≈ 492 µM) and the MIC (Aspergillus parasiticus) was 250 µg/mL (≈ 492 µM). The MIC (Fusarium solani) was 250 µg/mL (≈ 492 µM), the “fold change (FC)” value (Salmonella typhimurium [1]) was 0.87 and the “fold change (FC)” value (Salmonella typhimurium [2]) was 0.55. For the same molecule, the “fold change (FC)” value (Salmonella typhimurium [3]) was 1.09, the “fold change (FC)” value (Salmonella typhimurium [4]) was 0.22 and the “fold change (FC)” value (Salmonella typhimurium [5]) was 0.33. For the same molecule, the “fold change (FC)” value (Salmonella typhimurium [6]) was 0.98, the “fold change (FC)” value (Salmonella typhimurium [7]) was 0 and the “fold change (FC)” value (Salmonella typhimurium [8]) was 0.33. For the same molecule, the “fold change (FC)” value (Salmonella typhimurium [9]) was 0.67, the “fold change (FC)” value (Salmonella typhimurium [10]) was 0.67 and the “fold change (FC)” value (Salmonella typhimurium [11]) was 0. The “fold change (FC)” value (Salmonella typhimurium [12]) was 0.67, the “fold change (FC)” value (Salmonella typhimurium [13]) was 2.08 and the “fold change (FC)” value (Salmonella typhimurium [14]) was 2.31. The “fold change (FC)” value (Salmonella typhimurium [15]) was 2.54, the “fold change (FC)” value (Salmonella typhimurium [16]) was 2.77 and the “fold change (FC)” value (Salmonella typhimurium [17]) was 2.31. The “fold change (FC)” value (Salmonella typhimurium [18]) was 2.31, the “fold change (FC)” value (Salmonella typhimurium [19]) was 0.67 and the “fold change (FC)” value (Salmonella typhimurium [20]) was 1. The “fold change (FC)” value (Salmonella typhimurium [21]) was 1.33, the “fold change (FC)” value (Salmonella typhimurium [22]) was 3 and the “fold change (FC)” value (Salmonella typhimurium [23]) was 1.33. For the same molecule, the “fold change (FC)” value (Salmonella typhimurium [24]) was 2.67, the IC50 (A549) was > 500 µg/mL and the IC50 [25] was > 500 µg/mL.
